Experimental data of several laboratories.
Sample: plasma

| SMILES | species | route | dose | notes | bioavailability [%] |
| --- | --- | --- | --- | --- | --- |
| Cc1c(C(=O)Nc2ccccc2)sc(N)c1C(N)=O | male CD-1 mouse | oral | 10 mg/kg | – | 34 |
| N[C@@H](CSSC[C@H](N)C(=O)O)C(=O)O | Kunming mouse | oral | 25 mg/kg | – | 18.6 |
| CCc1ccc(Cc2cc([C@@H]3O[C@H](CO)[C@@H](O)[C@H](O)[C@H]3O)cc3c2CCC3)cc1 | male C57BL/6 mouse | oral | 0.3 mg/kg | – | > 100 |
| CCCCCCCC(=O)N[C@H](CN1CCCC1)[C@H](O)c1ccc2c(c1)OCCO2 | CD-1 mouse | oral | 10 mg/kg | – | < 1 |
| CCc1cc(C(=O)NC)c2nccc(N3CCc4c(cc(Cn5ccnc5)cc4-c4cn(C)nc4C(F)(F)F)C3=O)c2c1 | male CD-1 mouse | oral | 50 mg/kg | – | 175 |
| CCN1CC(=O)NC(CC(C)C)C(=O)N(C)C(C)C(=O)NC(CC(C)C)C(=O)N2CCCC2C(=O)N(CC2CCOCC2)CC(=O)NC(CC(C)C)C(=O)N(C)C(C)C(=O)NC(C)C(=O)N2CCCC2C1=O (stereo not drawn) | mouse | oral | 200 mg/kg | – | 50 |
| COc1nc(-c2cc(C)c(N[C@@H](C)c3c(F)cc(F)cc3F)nn2)ccc1-n1cnc(C)c1 | male CD-1 mouse | oral | 5 mg/kg | single dose | 63.7 |
| O=C(NCC1CC1)c1cc(N2CC[C@H](O)C2)nc(N2CCC[C@@H](c3ccccc3)C2)n1 | mouse | oral | 10 mg/kg | – | 25 |
| CC(C)(Nc1nc(-c2ccccn2)nc2ccccc12)c1ccccn1 | female BALB/c mouse | oral | 50 mg/kg | – | 102 |
| CC(C)c1cnn2c(NCc3ccccc3)cc(NC[C@H]3CCNC[C@@H]3O)nc12 | male CD-1 mouse | oral | 10 mg/kg | – | 30 |
| COc1ccc2nccc(N3CCc4c(cc(Cn5ccnc5)cc4-c4cn(C)nc4C(F)(F)F)C3=O)c2c1 | male CD-1 mouse | oral | 50 mg/kg | – | 110 |
| CN1CCc2c(c3ccccc3n2Cc2ccc(C(=O)NO)cc2)C1 | male CD-1 mouse | oral | 30 mg/kg | – | ~6 |
| O=[N+]([O-])c1cccc2[nH]c(CNc3nc(N4CCOCC4)nc4c3ncn4-c3ccsc3)nc12 | mouse | intravenous | 1 mg/kg | – | 0 |
| Cc1ccc2cncc(N3CCc4c(cc(Cn5ccnc5)cc4-c4cn(C)nc4C(F)(F)F)C3=O)c2c1 | male CD-1 mouse | oral | 50 mg/kg | – | 56 |
| CN[C@@H](C)C(=O)N[C@H]1CN(C(=O)CC(C)C)CC[C@H]2CC[C@@H](C(=O)NC(c3ccccc3)c3ccccc3)N2C1=O | SCID mouse | oral | 100 mg/kg | tumour-bearing | 42.7 |
| Oc1ccc(-c2nc(-c3ccc(Oc4ccc(C(F)(F)F)cc4)cc3)no2)cc1 | female CD-1 mouse | oral | 50 mg/kg | – | 100 |
| CCc1cc(OC)c2nccc(N3CCc4c(cc(Cn5ccnc5)cc4-c4cn(C)nc4C(F)(F)F)C3=O)c2c1 | male CD-1 mouse | oral | 50 mg/kg | – | 194 |
| CC[C@H](C)[C@@H]1NC(=O)[C@@](C)(NC(=O)[C@H](CCCNC(=N)N)NC(=O)[C@H](CC(C)C)NC(=O)[C@@H](NC(=O)[C@H](CCC(N)=O)NC(=O)[C@H](CC(C)C)NC(C)=O)[C@@H](C)O)CCCC=CCCC[C@@](C)(C(=O)N[C@@H](CC(C)C)C(=O)N[C@@H](Cc2ccc3ccccc3c2)C(N)=O)NC(=O)[C@H](CCCNC(=N)N)NC(=O)[C@H](CCC(N)=O)NC1=O | male BALB/c mouse | intramuscular | 5 mg/kg | – | 20.6 |
